One data set has as its system rhinovirus A1B. The data set is described as follows: Antiviral activity against Rhinovirus 1B infected in human HeLa cells assessed as reduction in plaque formation per plate after 72 hrs. Format: functional, organism-based, Human rhinovirus 1B. Set-up: ED50: unit: ug/plate. The gist of the method:
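M-HeLa cells were seeded at 10⁶ per plate in MEM with 10% FCS and grown to confluence overnight. They were infected with RV1B at 100-200 pfu/plate for 1 h. Excess virus was replaced with an agarose overlay (MEM, FCS, tryptose broth) holding serial doubling dilutions from EtOH, final EtOH ≤1%. Plates ran 72 h at 33°, then were formol-saline fixed and methyl violet stained.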

The test system of data set [1] is HeLa. The data set is described as follows: Cytotoxicity against human HeLa cells upto 20 ug/plate. The format is cell-based. The gist of the method: (§1)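 Cytotoxicity was judged in the plaque-assay plates: confluent M-HeLa monolayers under agarose overlay with sample added from EtOH doubling dilutions (≤1% EtOH), 72 h at 33°, then formol-saline fixed and methyl violet stained. Monolayers were inspected for cell destruction, altered appearance or thinning relative to cell controls (no virus, no sample) and virus controls, up to the top plate concentration.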

Data set [2] concerns HeLa. Description: Cytotoxicity against human HeLa cells upto 1.35 ug/plate. Format: cell-based. The gist of the method: as §1

As to `C=C1C=C[C@H]([C@H](C)CCC=C(C)C)CC1`, the ED50 in the data set with rhinovirus A1B was found to be 0.9 µg. Further, the concentration for half-maximal inhibition (IC50) in the data set on rhinovirus A1B (Rhinovirus A, HeLa, 72 h) stood at 440 nM. In the data set with HeLa [1], the Activity result is recorded as “Non-toxic”.

With `C=C(CCC=C(C)C)[C@H]1CC=C(C)CC1`, the ED50 with rhinovirus A1B was 14.3 µg. For the same compound, the Activity entry with HeLa [1] is listed as “Non-toxic”.

`CC(C)=CCC[C@@H](C)[C@H]1C=CC(C)=CC1`: the ED50 in the data set on rhinovirus A1B is 1.9 µg. In addition, the Activity entry in the data set with HeLa [1] was “Non-toxic”.

In the case of `CC(C)=CCC[C@@H](C)c1ccc(C)cc1`, the ED50 in the data set on rhinovirus A1B is 20.4 µg. Further, the Activity entry in the data set on HeLa [1] is listed as “Non-toxic”.

Consider `c1ccc(C2CCc3ccccc3O2)cc1` (stereo unspecified) [FLAVANE], for which the ED50 with rhinovirus A1B came to 0.27 µg. For the same compound, the Activity entry in the data set with HeLa [2] is listed as “Non-toxic”.

In general, IC50 refers to the point on the concentration scale where inhibition reaches its midpoint.

(Values after ChEMBL document CHEMBL1149070, “Isolation of antirhinoviral sesquiterpenes from ginger (Zingiber officinale)” (J Nat Prod, 1994).)
